From ChEMBL document CHEMBL1136934, “Synthesis of some novel organic nitrates and comparative in vitro study of their vasodilator profile” (J Med Chem, 2009)

Legend:
Aorta [1] = test: Ratio of EC50 for vasodilatory activity in Wistar rat endothelium-denuded thoracic aortic ring in presence of chloral hydrate to EC50 for vasodilatory activity in Wistar rat endothelium-denuded thoracic aortic ring; format: functional
Aorta [2] = test: Vasodilatory activity in Wistar rat endothelium-denuded thoracic aortic ring assessed as inhibition of phenylephrine-induced contraction drug treated 30 mins after ALDH2 inhibitor benomyl treatment; format: functional, tissue-based; settings: 0.5 h
Aorta [3] = test: Vasodilatory activity in Wistar rat endothelium-denuded cross tolerant thoracic aortic ring assessed as inhibition of phenylephrine-induced contraction preincubated with 0.55 mM GTN for 1 hr followed by washing; format: functional, tissue-based
Outline: (§1)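 Endothelium-denuded helical rat aortic strips. After 1 h equilibration, strips were incubated in 0.55 mM GTN for 1 h, then washed extensively for 1 h. Cumulative concentration-response curves were then run on contracted strips. EC50 (µM, mean ± SE, n = 3-15) was compared with untreated strips.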

Aorta [4] = test: Vasodilatory activity in Wistar rat endothelium-denuded thoracic aortic ring assessed as inhibition of phenylephrine-induced contraction drug treated 30 mins after ALDH2 inhibitor chloral hydrate treatment; format: functional, tissue-based; settings: 0.5 h
Aorta [5] = test: Vasodilatory activity in Wistar rat endothelium-denuded thoracic aortic ring assessed as inhibition of phenylephrine-induced contraction drug treated 30 mins after 1 uM soluble guanylate cyclase heme site inhibitor ODQ treatment; format: functional, tissue-based; settings: 0.5 h
Aorta [6] = test: Ratio of EC50 for vasodilatory activity in Wistar rat endothelium-denuded thoracic aortic ring in presence of benomyl to EC50 for vasodilatory activity in Wistar rat endothelium-denuded thoracic aortic ring; format: functional
Aorta [7] = test: Vasodilatory activity in Wistar rat endothelium-denuded thoracic aortic ring assessed as inhibition of phenylephrine-induced contraction; format: functional, tissue-based
Outline: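 Endothelium removed from rat aorta; three helically cut strips per aorta. Once agonist contraction plateaued, cumulative vasodilator concentrations were added. EC50 (µM) given as mean ± SE, n = 3-15.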

Aorta [8] = test: Ratio of EC50 for vasodilatory activity in Wistar rat endothelium-denuded cross tolerant thoracic aortic ring preincubated with 0.55 mM GTN for 1 hr followed by washing to EC50 for vasodilatory activity in Wistar rat endothelium-denuded thoracic aortic ring; format: functional; outline: as §1

O=[N+]([O-])OC[C@@H](CCc1ccccc1)O[N+](=O)[O-]
Ratio EC50 (Aorta [1]): 5.5 | EC50 (Aorta [2]): 120 nM | EC50 (Aorta [3]): 1600 nM | EC50 (Aorta [4]): 270 nM | EC50 (Aorta [5]): 29000 nM | Ratio EC50 (Aorta [6]): 2.4 | EC50 (Aorta [7]): 49 nM | Ratio EC50 (Aorta [8]): 33

O=[N+]([O-])OC[C@@H](Cc1ccccc1)O[N+](=O)[O-]
Ratio EC50 (Aorta [1]): 19 | EC50 (Aorta [2]): 630 nM | EC50 (Aorta [3]): 6400 nM | EC50 (Aorta [4]): 1200 nM | EC50 (Aorta [5]): > 100000 nM | Ratio EC50 (Aorta [6]): 10 | EC50 (Aorta [7]): 63 nM | Ratio EC50 (Aorta [8]): 102

O=[N+]([O-])OC[C@H](CCc1ccccc1)O[N+](=O)[O-]
Ratio EC50 (Aorta [1]): 7.6 | EC50 (Aorta [2]): 160 nM | EC50 (Aorta [3]): 2400 nM | EC50 (Aorta [4]): 370 nM | EC50 (Aorta [5]): 30000 nM | Ratio EC50 (Aorta [6]): 3.3 | EC50 (Aorta [7]): 49 nM | Ratio EC50 (Aorta [8]): 49

O=[N+]([O-])OC[C@H](Cc1ccccc1)O[N+](=O)[O-]
Ratio EC50 (Aorta [1]): 20 | EC50 (Aorta [2]): 600 nM | EC50 (Aorta [3]): 6100 nM | EC50 (Aorta [4]): 1200 nM | EC50 (Aorta [5]): > 100000 nM | Ratio EC50 (Aorta [6]): 9.8 | EC50 (Aorta [7]): 61 nM | Ratio EC50 (Aorta [8]): 100

O=[N+]([O-])OCC(CO[N+](=O)[O-])O[N+](=O)[O-] [NITROGLYCERIN]
Ratio EC50 (Aorta [1]): 32 | EC50 (Aorta [2]): 420 nM | EC50 (Aorta [3]): 4400 nM | EC50 (Aorta [4]): 940 nM | EC50 (Aorta [5]): > 100000 nM | Ratio EC50 (Aorta [6]): 14 | EC50 (Aorta [7]): 29 nM | Ratio EC50 (Aorta [8]): 152

O=[N+]([O-])OCCCc1ccccc1
Ratio EC50 (Aorta [1]): 19 | EC50 (Aorta [2]): 1500 nM | EC50 (Aorta [3]): 20000 nM | EC50 (Aorta [4]): 3000 nM | EC50 (Aorta [5]): > 100000 nM | Ratio EC50 (Aorta [6]): 9.4 | EC50 (Aorta [7]): 160 nM | Ratio EC50 (Aorta [8]): 125

O=[N+]([O-])OCCCCc1ccccc1
Ratio EC50 (Aorta [1]): 7.3 | EC50 (Aorta [2]): 510 nM | EC50 (Aorta [3]): 4500 nM | EC50 (Aorta [4]): 1100 nM | EC50 (Aorta [5]): 66000 nM | Ratio EC50 (Aorta [6]): 3.4 | EC50 (Aorta [7]): 150 nM | Ratio EC50 (Aorta [8]): 30
